# High-throughput results as filed in PubChem.
# Pf Dd2 inh: P. falciparum Dd2 growth inhibitors, primary screen, SYBR Green fluorescence, single dose replicates | activity change, % at 10 µM | 72 h; active compounds read low | hit rate 2.3% among 94,000; in the data active = activity change below about -80%; inconclusive = no clear call, values can overlap the other calls
# T cruzi growth-1: T. cruzi intracellular proliferation inhibitors, primary screen, cell-based, beta-gal Tulahuen parasites, NIH3T3 host, luminescence. T. cruzi beta-gal in NIH3T3, GalScreen luminescence, 90 h. inhibition, % at 8.34 µM. hit rate 5.9% among 77,000;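 active = mean inhibition above about 93%, with at least 55% of replicates each passing it, limit read from the data, passing the limit was not always enough; inconclusive = only one of those two conditions holds; inactive = neither condition holds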
# KDM4C inh: inhibitors of GASC-1 (KDM4C) histone demethylase, primary screen, biochemical, single concentration HTS; AID 720574, 2013; GST-KDM4C 2-372, H3K9me3 peptide, LANCE TR-FRET; hit rate 0.15% among 96,000; inhibition, % at 12.5 µM; Lysine-specific demethylase 4C (Homo sapiens), Q9H3R0;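 active = mean replicate inhibition above about 25%, with at least 55% of replicates also reaching it, limit read from the data, passing the limit was not always enough; inconclusive = only one of those two conditions met; inactive = neither condition met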
# Target sequence (Q9H3R0 2-372 limits assumed): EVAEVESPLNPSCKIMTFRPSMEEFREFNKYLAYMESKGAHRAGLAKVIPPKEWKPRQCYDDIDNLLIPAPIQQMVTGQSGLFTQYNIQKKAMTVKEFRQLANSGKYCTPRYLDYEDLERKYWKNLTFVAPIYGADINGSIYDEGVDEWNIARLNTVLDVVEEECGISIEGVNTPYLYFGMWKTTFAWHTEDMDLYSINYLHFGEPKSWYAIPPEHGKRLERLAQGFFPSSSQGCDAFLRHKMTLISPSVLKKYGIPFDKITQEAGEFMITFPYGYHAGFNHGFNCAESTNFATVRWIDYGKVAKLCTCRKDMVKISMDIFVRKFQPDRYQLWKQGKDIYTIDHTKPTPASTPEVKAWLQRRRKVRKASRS
#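 System: N-terminal GST-fused human GASC-1 (KDM4C) fragment, residues 2-372; amount: enzyme final amount 10 nM; incubation: reaction 30 min RT, detection step 1 h RT; medium: HEPES buffer, pH 7.5, plus ascorbate; technique: LANCE TR-FRET, Eu antibody, ULight-streptavidin, EDTA, ex 340 nm, em 618/671 nm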
# IDH1 R132H inh: inhibitors of IDH1 R132H reductase, primary screen, biochemical, plate reader, single point; Isocitrate dehydrogenase [NADP] cytoplasmic (Homo sapiens), O75874; diaphorase/resazurin fluorescence, 60 min; inhibition, % at 10 µM; hit rate 0.18% among 70,000; AID 624101, 2012; in the data active = inhibition above about 34%; inconclusive = no clear call, values can overlap the other calls; inactive = below about 11%;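 note: 0% = DMSO and 100% = no enzyme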
# T cruzi growth-2: T. cruzi intracellular proliferation inhibitors, confirmation, cell-based, NIH3T3 host, beta-gal parasite, luminescence, cherry-pick. AID 651739, 2012. T. cruzi beta-gal in NIH3T3, GalScreen luminescence, 90 h. shares compounds with T cruzi growth-1. hit rate 72% among 5,600. inhibition, % at 8.35 µM;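 active = mean replicate inhibition above about 95% and at least 55% of replicates individually reaching it, limit read from the data; inconclusive = only one of the two criteria is met; inactive = neither criterion is met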
# T cruzi growth-3: inhibitors of intracellular T. cruzi replication, confirmation, NIH3T3 host cells, beta-gal parasites, cherry-pick, set 2; shares compounds with T cruzi growth-1; hit rate 21% among 5,600; T. cruzi beta-gal in NIH3T3, GalScreen luminescence, 90 h; inhibition, % at 2.09 µM;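 active = mean inhibition above about 95%, with at least 55% of replicates also reaching it, limit read from the data; inconclusive = meets just one of the two conditions; inactive = meets neither condition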;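 note: plate controls were neutral control median for no effect and positive control median for full effect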
# NIH3T3 tox: cytotoxicity in mouse NIH/3T3 fibroblasts, confirmation, cytotoxicity control for T. cruzi proliferation inhibitor project, cell-based, cherry-pick, single point. shares compounds with T cruzi growth-1. NIH/3T3 viability, CellTiter-Glo ATP luminescence, 90 h. cytotoxicity (signal decrease), % at 8.35 µM. hit rate 14% among 5,600;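 active = mean signal decrease across replicates above about 35% based on untreated-well scatter, with enough replicates individually passing, limit read from the data; inconclusive = no rule stated though some were filed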;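 note: 0% = median of neutral control wells and 100% = median of positive control wells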
# NIH3T3 tox 2: NIH/3T3 fibroblast cytotoxicity, confirmation, cytotoxicity control, cell-based, cherry-pick, single point, set 2 | inhibition, % at 24.9 µM | AID 651744, 2012 | NIH/3T3 viability, CellTiter-Glo ATP luminescence, 90 h | shares compounds with T cruzi growth-1 | hit rate 56% among 5,600;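 active = mean loss of cell viability signal at or above a set limit, and enough replicates individually reaching it; inconclusive = meets only the mean limit or only the replicate share; inactive = meets neither condition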;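 note: 0% = median of neutral control wells and 100% = median of positive control wells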
# * hit, by the source's call; ? = inconclusive; . = no result shown. This is a sample that favours compounds with a hit; in the whole collection about 5.8% have one here.
SMILES,Pf Dd2 inh,T cruzi growth-1,KDM4C inh,IDH1 R132H inh,T cruzi growth-2,T cruzi growth-3,NIH3T3 tox,NIH3T3 tox 2
O=C(CSc1nnc(-c2ccc(Cl)cc2)n1-c1ccc(F)cc1)Nc1ccccc1F,.,.,.,0.1,.,.,.,.
O=C(NCC[C@@H]1CC[C@H](NC(=O)c2ccncc2)[C@H](CO)O1)Nc1ccc(Cl)cc1,12.5,101.2*,-1.7,0.1,96.8*,40.7,-2.7,-5.5
C[C@H](CO)N1C[C@H](C)[C@@H](CN(C)C(=O)C2CCC2)Oc2ncc(C#Cc3ccccc3F)cc2C1=O,-31.9,103.5,-1.8,-0.1,.,.,.,.
COCC#Cc1ccc2c(c1)O[C@@H](CN(C)C(=O)c1ccccc1F)[C@@H](C)CN([C@@H](C)CO)S2(=O)=O,-41.2,71.3,-0.8,0.4,.,.,.,.
Cc1noc(C)c1S(=O)(=O)N(C)C[C@@H]1OCCCC[C@@H](C)Oc2ccc(NC(=O)Nc3cccc4ccccc34)cc2C(=O)N([C@H](C)CO)C[C@H]1C,-82.2*,109.1*,-8.7,1.4,109.7*,100.2*,-7.0,?
CC(C(=O)N1CCN(C)CC1)N(c1ccc(Oc2ccccc2)cc1)S(C)(=O)=O (stereo not given),.,.,.,0.1,.,.,.,.
C[C@H](CO)N1C[C@H](C)[C@@H](CN(C)CC2CCCC2)Oc2ncc(C#CCc3ccccc3)cc2C1=O,-87.2*,96.9*,0.1,-3.8,101.5*,105.9*,?,104.2*
COc1cccc(NC(=O)c2c(NC(=O)c3cccnc3)sc3c2CCC3)c1,.,.,.,-0.3,.,.,.,.
COCCNC(=O)C[C@H]1CC[C@@H]2[C@H](COC[C@@H](O)CN2Cc2cccc(-c3ccncc3)c2)O1,9.0,108.6*,0.0,.,91.6,86.8,-3.3,3.4
C[C@H](CO)N1C[C@H](C)[C@H](CN(C)C(=O)Nc2cccc(C(F)(F)F)c2)OCc2ccccc2-c2c(n(C)c3ccccc23)C1=O,-53.0,.,-3.5,.,.,.,.,.
COc1ccc(NC(=O)N(C)C[C@@H]2OCCCC[C@H](C)Oc3ccc(NC(=O)Nc4ccc(F)cc4)cc3C(=O)N([C@@H](C)CO)C[C@@H]2C)cc1,-10.7,101.4*,-2.8,.,107.3*,38.8,15.1,-0.2
COc1ccccc1CNC(=O)C[C@H]1C[C@H]2c3cc(NC(=O)NC4CCCC4)ccc3O[C@H]2[C@@H](CO)O1,13.0,68.3,-2.0,0.1,.,.,.,.
CC=Cc1ccc2n(c1=O)C[C@H]1[C@H](CO)[C@@H](C(=O)NCCC)[C@@H]2N1C(=O)C1CC1 (mixture of isomers),-2.2,111.9*,0.0,.,99.0*,8.6,14.1,20.0
C[C@@H]1CN([C@H](C)CO)C(=O)c2cc(NC(=O)Nc3ccc(C(F)(F)F)cc3)ccc2O[C@@H](C)CCCCO[C@H]1CN(C)C(=O)C1CCCCC1,-44.6,121.7*,0.0,.,102.1*,116.7*,15.8,47.0*
COCCN(C[C@H]1N[C@H](CO)[C@@H]1c1ccc(-c2cccc(F)c2)cc1)C(C)=O,-10.4,86.6,-0.1,.,.,.,.,.
Cc1ccccc1-c1ccc([C@H]2[C@@H](CO)N3CCCCN(S(=O)(=O)c4cn(C)cn4)C[C@@H]23)cc1,20.9,114.9*,0.9,.,3.1,-25.1,1.0,31.8*
O=C(NC[C@@H]1[C@@H](c2ccccc2)[C@@H](CO)N1C(=O)Cc1cccnc1)C1CC1,-54.3,100.0*,0.9,.,-35.5,-65.4,-15.0,-7.9
Cc1nc(SCC(=O)Nc2ccccc2[N+](=O)[O-])c2c(C)c(C)sc2n1,.,.,.,0.1,.,.,.,.
C[C@@H]1CN([C@H](C)CO)C(=O)c2cccc(NC(=O)Nc3ccc(C(F)(F)F)cc3)c2O[C@@H]1CN(C)Cc1ccc(-c2ccccc2)cc1,-37.6,?,-2.5,-0.1,109.6*,74.3,14.0,103.5*
